Experimental data reported in ChEMBL document CHEMBL1155945, “Discovery of 2-chloro-N-(4-methoxyphenyl)-N-methylquinazolin-4-amine (EP128265, MPI-0441138) as a potent inducer of apoptosis with high in vivo activity” (J Med Chem, 2008).
Active and inactive are the calls of the source. No cut-off for these calls is given here.

Legend:
HCT-116 [1] = test: Induction of apoptosis in human HCT116 cells assessed as caspase 3 activation after 24 hrs; format: functional, cell-based; settings: HCT-116, 24 h
Method in brief: (§1)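 A live-cell, high-throughput caspase-3 activator assay was used, with fluorescent caspase-3 substrates in intact cells. EC50 values for caspase activation are the mean ± SEM of three or more experiments.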

T47D [2] = test: Induction of apoptosis in human T47D cells assessed as caspase 3 activation after 24 hrs; format: functional, cell-based; method in brief: as §1
P388 [3] = test: Cytotoxicity against mouse P388 cells; format: functional, cell-based
Method in brief: (§2)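 Cytotoxicity IC50 was measured in parental P388 cells and in the P388/ADR line, which overexpresses the ABC transporter Pgp-1 (MDR-1). Values are the mean ± SEM of three experiments.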

P388 [4] = test: Cytotoxicity against adriamycin-resistant mouse P388 cells expressing p-glycoprotein; format: functional, cell-based; method in brief: as §2
T47D [5] = test: Growth inhibition of human T47D cells after 48 hrs by CellTiter-Glo assay; format: functional
Method in brief: (§3)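 Cells were exposed continuously to the compound for 48 h at 37 °C. CellTiter-Glo reagent was then added and the samples mixed by agitation. After 10-15 min at room temperature, luminescence was read. GI50 was taken as 50% inhibition of cell proliferation. Values are the mean ± SEM of three experiments.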

HCT-116 [6] = test: Growth inhibition of human HCT116 cells after 48 hrs by CellTiter-Glo assay; format: functional; settings: HCT-116, 48 h; method in brief: as §3
[7] = Inhibition of tubulin polymerization
[8] = Therapeutic index, ratio of MTD for human MX1 cells xenografted crl:Nu/Nu-nuBR mouse to tumor growth inhibition in human MX1 cells xenografted crl:Nu/Nu-nuBR mouse; settings: in vivo
Mus musculus [9] = test: AUC in C57BL/6 mouse brain at 2.5 mg/kg, iv; format: ADME, organism-based; parameters: dose 2.5 mg/kg, route intravenous; settings: in vivo
Mus musculus [10] = test: Toxicity in human MX1 cells xenografted crl:Nu/Nu-nuBR mouse assessed as decrease in body weight at 10 mg/kg, iv administered once weekly for 2 weeks; format: organism-based; parameters: dose 10 mg/kg, route intravenous; scale not given: the % may be the effect or the level left; settings: in vivo, 336 h
PC-3 = test: Antitumor activity in human PC3 cells xenografted crl:Nu/Nu-nuBR mouse assessed as tumor growth inhibition at 10 mg/kg, iv administered once weekly for 2 weeks; format: functional, organism-based; parameters: dose 10 mg/kg
Mus musculus [11] = test: AUC in C57BL/6 mouse plasma at 2.5 mg/kg, iv; format: ADME, organism-based; parameters: dose 2.5 mg/kg, route intravenous; settings: in vivo
[12] = Displacement of fluorescent labeled colchicine from tubulin at 50 uM
MX1 [13] = test: Antitumor activity in human MX1 cells xenografted crl:Nu/Nu-nuBR mouse assessed as tumor growth inhibition at 10 mg/kg, iv administered once weekly for 2 weeks; format: functional; settings: MX1, 336 h
[14] = Toxicity in human MX1 cells xenografted crl:Nu/Nu-nuBR mouse; format: organism-based; settings: in vivo
Method in brief: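 MX-1 human breast tumour xenograft in mice; dosed intravenously once weekly at several dose levels […]. Tolerability was judged by maximum body weight decrease, alongside tumour growth measurement.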

MX1 [15] = test: Antitumor activity in human MX1 cells xenografted crl:Nu/Nu-nuBR mouse assessed as tumor growth inhibition at 2.5 mg/kg, iv administered once a day for 5 days for 2 weeks; format: functional

Compound | EC50 (HCT-116 [1]) [nM] | EC50 (T47D [2]) [nM] | also measured
CN(c1ccc([N+](=O)[O-])cc1)c1nc(Cl)nc2ccccc12 | 1400 | 770 | –
COc1ccc(N(C)c2nc(Cl)nc3cc(Cl)ccc23)cc1 | 350 | 300 | –
CN(c1ccc2c(c1)OCO2)c1nc(Cl)nc2ccccc12 | 65 | 31 | –
CC[C@]1(O)C[C@@H]2CN(CCc3c([nH]c4ccccc34)[C@@](C(=O)OC)(c3cc4c(cc3OC)N(C)[C@H]3[C@@](O)(C(=O)OC)[C@H](OC(C)=O)[C@]5(CC)C=CCN6CC[C@]43[C@@H]65)C2)C1 [VINBLASTINE] | – | – | IC50 (P388 [3]): 0.6 nM; IC50 (P388 [4]): 27 nM
COc1ccc(N(C)c2nc(Cl)nc3ccccc23)cn1 | 29 | 17 | GI50 (T47D [5]): 37 nM; GI50 (HCT-116 [6]): 40 nM
CN(c1ccc(OC(F)(F)F)cc1)c1nc(Cl)nc2ccccc12 | 59 | 49 | –
COc1cc2c(c(OC)c1OC)-c1ccc(OC)c(=O)cc1[C@@H](NC(C)=O)CC2 [COLCHICINE] | – | – | IC50 [7]: 500 nM
COc1ccc(N(C)c2ncnc3ccccc23)cc1 | 8 | 6 | –
COc1ccc(N(C)c2nc(Cl)nc3ccccc23)cc1 | – | – | IC50 [7]: < 400 nM; GI50 (T47D [5]): 1 nM; selectivity ratio [8]: 2.5; AUC (Mus musculus [9]): 20563 ng/mL; IC50 (P388 [3]): 2.1 nM; GI50 (HCT-116 [6]): 2 nM; Activity (Mus musculus [10]): < 10%; Activity (PC-3): Active; AUC (Mus musculus [11]): 669 ng/mL; Activity [12]: Active; inhibition in vivo at 10 mg/kg (MX1 [13]): > 95%; MTD [14]: 25 mg/kg; IC50 (P388 [4]): 2.2 nM; inhibition in vivo at 2.5 mg/kg (MX1 [15]): 90%
COc1cccc(N(C)c2nc(Cl)nc3ccccc23)c1 | 31 | 25 | –
COc1ccccc1N(C)c1nc(Cl)nc2ccccc12 | > 10000 | 4440 | –
COc1cccc(N(C)c2nc(Cl)nc3ccccc23)c1OC | 1110 | 680 | –
COc1ccc(Oc2ncnc3ccccc23)cc1 | > 10000 | > 10000 | –
Cc1ccc(N(C)c2nc(Cl)nc3ccccc23)cc1 | 21 | 15 | –
COc1ccc(N(C)c2nc(Cl)nc3cc(OC)c(OC)cc23)cc1 | 970 | 590 | –
CC(=O)O[C@@]12CO[C@@H]1C[C@H](O)[C@@]1(C)C(=O)[C@H](O)C3=C(C)[C@@H](OC(=O)[C@H](O)[C@@H](NC(=O)OC(C)(C)C)c4ccccc4)C[C@@](O)([C@@H](OC(=O)c4ccccc4)[C@H]21)C3(C)C [DOCETAXEL] | – | – | IC50 (P388 [3]): 2 nM; IC50 (P388 [4]): 277 nM
CCN(c1ccc(OC)cc1)c1nc(Cl)nc2ccccc12 | 49 | 39 | –
CCOc1ccc(N(C)c2nc(Cl)nc3ccccc23)cc1 | 5 | 5 | –
CN(c1ccc(Cl)cc1)c1nc(Cl)nc2ccccc12 | 72 | 68 | –
COc1ccc(Nc2nc(Cl)nc3cc(OC)c(OC)cc23)cc1 | > 10000 | > 10000 | –
COc1ccc(N(C)c2nc(Cl)nc3ccc(Cl)cc23)cc1 | 13 | 10 | –
COc1ccc(Nc2nc(Cl)nc3ccccc23)cc1 | > 10000 | > 10000 | –
CN(c1ccc(Oc2ccccc2)cc1)c1nc(Cl)nc2ccccc12 | > 10000 | > 10000 | –
COc1ccc(N(C)c2nc(NC/C=C(\C)CCC=C(C)C)nc3ccccc23)cc1 | – | – | GI50 (T47D [5]): 850 nM; GI50 (HCT-116 [6]): 350 nM
CN(c1ccc(O)cc1)c1nc(Cl)nc2ccccc12 | 120 | 85 | –
COc1ccc(N(C)c2nc(Cl)nc3ccccc23)cc1OC | 15 | 9 | –
COc1ccc(CN(C)c2nc(Cl)nc3ccccc23)cc1 | 120 | 68 | –
CN(c1ccccc1)c1nc(Cl)nc2ccccc12 | 300 | 210 | –
